High-throughput results (PubChem BioAssay)
CCR6 antagonist: blocks CCL20-driven beta-arrestin recruitment at human CCR6; 340,000 compounds, 0.49% hits; AID 493098; inhibition, % at 20 µM; CHO-K1 CCR6 PathHunter beta-arrestin, luminescence, CCL20-stimulated; P51684;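 active = compounds whose inhibition of the agonist-driven luminescence signal at 20 µM reaches about 50%, limit read from the data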;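 also: cells stimulated with CCL20 at 14 nM final; plate controls were DMSO with CCL20 for no effect and DMSO without agonist for full effect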
APJ antagonist: APJ receptor antagonism; 330,000 compounds, 0.32% hits; CHO-K1 APJ beta-arrestin complementation, luminescence; AID 2521; P35414; inhibition, % at 20 µM;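 active = inhibition above about 40% at 20 µM, limit read from the data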;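 also: cells challenged with 10 nM apelin-13 agonist together with compound; plate controls were apelin-13 plus DMSO wells for no effect and DMSO wells lacking apelin-13 for full effect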
CXCR6 block: blocks human CXCR6 beta-arrestin recruitment; O00574; CHO-K1 PathHunter CXCR6 beta-arrestin, luminescence; inhibition, % at 20 µM; 360,000 compounds, 0.36% hits; in the data active = inhibition above about 34%, passing the limit was not always enough;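 also: antagonist mode with CXCL16 agonist at 10 nM final; 0% = 10 nM CXCL16 with DMSO and 100% = unstimulated wells without agonist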
APJ agonist: agonists of human APJ apelin receptor | P35414 | CHO-K1 APJ PathHunter beta-arrestin, luminescence; 0% DMSO wells, 100% apelin | activation, % at 20 µM | 330,000 compounds, 0.11% hits | AID 2520;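 active = activation more than six SD over the plate average, tested at 20 µM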;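 also: 0% = DMSO alone and 100% = apelin-13 at 10 nM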
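Test system: CHO-K1 APJ beta-arrestin complementation cell line. Amount: cell density 1000 per well. Controls: DMSO negative, 10 nM Apelin-13 positive. Signal: luminescent beta-gal fragment complementation, chemiluminescent substrate. Read-out basis: agonist-driven arrestin binding to APJ. Timing: compound stimulation 90 min at 25 °C, detection 60 min.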
HTR2A ag: mouse HTR2A agonism via beta-arrestin recruitment | P35363 | CHO-K1 mHTR2A beta-arrestin complementation, luminescence; percent of 30 µM serotonin response | activation, % at 7.6 µM | 360,000 compounds, 0.66% hits | AID 624169;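 active = activation above a run cutoff, the mean activation of all tested compounds plus 3 SD, cut at about 14% in these data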;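 also: 0% = plate median of compound wells and 100% = 30 µM serotonin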
Target sequence (P35363 whole entry, looked up): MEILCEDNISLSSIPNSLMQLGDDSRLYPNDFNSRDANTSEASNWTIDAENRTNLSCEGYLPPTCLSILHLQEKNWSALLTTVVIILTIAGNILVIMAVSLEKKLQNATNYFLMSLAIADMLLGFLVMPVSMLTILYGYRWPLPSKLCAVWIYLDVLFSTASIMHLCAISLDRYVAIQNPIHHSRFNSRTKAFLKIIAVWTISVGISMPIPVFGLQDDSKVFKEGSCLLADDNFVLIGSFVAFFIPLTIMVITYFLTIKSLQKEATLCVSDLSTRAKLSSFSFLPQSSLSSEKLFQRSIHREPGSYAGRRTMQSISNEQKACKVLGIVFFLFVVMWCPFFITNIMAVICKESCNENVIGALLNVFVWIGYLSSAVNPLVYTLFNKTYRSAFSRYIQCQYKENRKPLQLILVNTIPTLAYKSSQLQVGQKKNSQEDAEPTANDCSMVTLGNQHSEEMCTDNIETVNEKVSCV
EBI2 antag: EBI2 (human) antagonism; EBI2 beta-arrestin recruitment, luminescence, 7a,25-OHC stimulated; inhibition, % at 5 µM; AID 651636; 360,000 compounds, 0.81% hits; P32249; in the data active = inhibition above about 38%;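 also: enzyme fragment complementation signal reports receptor beta-arrestin coupling in cells; 0% = agonist plus DMSO wells and 100% = wells without agonist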
EBI2 conf: confirmation of human EBI2 receptor antagonists; shares compounds with EBI2 antag; EBI2 beta-arrestin luminescence, 7a,25-OHC antagonism; inhibition, % at 5 µM; 2,400 compounds, 29% hits; AID 651997;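 active = inhibition of at least 50%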
EBI2 ag: EBI2 agonism counter-screen. shares compounds with EBI2 antag. EBI2-expressing cells, agonist mode, luminescence, 60 min; 0% vehicle, 100% 7α,25-dihydroxycholesterol control. activation, % at 5 µM. 2,400 tested, under 10 active. AID 652000;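 active = activation of at least 50%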
bGal cs: beta-galactosidase inhibition counter-screen; inhibition, % at 5 µM; shares compounds with EBI2 antag; 2,400 compounds, 1% hits; purified beta-galactosidase, luminescent Galacton Star, 15 min;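 active = replicate-average signal at least 3 plate SD below neutral wells, shown as high inhibition, flagging enzyme-inhibiting false positives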;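 also: 0% = DMSO wells with enzyme and 100% = wells lacking enzyme; higher means stronger loss of beta-gal luminescence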
An asterisk follows results filed as active; . = not tested or not shown. Shown are actives, neighbours in structure and some others; about 2.1% of the full set was active somewhere.

SMILES	CCR6 antagonist	APJ antagonist	CXCR6 block	APJ agonist	HTR2A ag	EBI2 antag	EBI2 conf	EBI2 ag	bGal cs
CCN(CC)C(=O)CSc1nc2c(sc(=S)n2-c2ccccc2)c(=O)n1Cc1ccco1	27	5	14	-3	1	57*	37	0	8
COc1ccc(CCN2CC(C(=O)N3CCC(OC)CC3)CCC2=O)cc1 (centres undefined)	-4	0	-2	0	-5	2	.	.	.
CC(C)C[C@H]1CNC(=S)N1C[C@H]1CCCN1C[C@H](CC(C)C)N1C[C@H](Cc2ccc(O)cc2)N(CC2CCCCC2)C1=S	.	.	11	.	1	61*	8	-1	-7
CCOc1ccccc1CN(Cc1ccco1)S(=O)(=O)c1ccc(-n2cnnn2)c(OC)c1	23	.	14	.	-9	49*	14	0	7
COc1ccc(C(=O)CSC2=C(C#N)C3(CCCCC3)C(C#N)=C(N)N2)cc1	10	14	-9	-5	2	-3	.	.	.
C(=C\c1nc(N2CCCC2)c2ccccc2n1)/c1ccccc1	19	-11	2	1	-6	41*	59*	-1	-7
COc1ccc(S(=O)(=O)N2CCN(C(=O)c3cc(-c4ccc(Br)cc4)n[nH]3)CC2)cc1OC	-16	-4	-19	25	2	72*	45	2	4
CC(=O)CC(C)(C)Nc1nc2ccc([N+](=O)[O-])cc2o1	-4	-15	-2	2	-2	5	.	.	.
Cc1ccc(S(=O)(=O)N2CCN(C(=O)NCc3ccc(F)cc3)CC2)c(C)c1	8	1	-1	-1	-3	68*	27	1	1
COc1ccc(N(CC(=O)NCCSc2ccccc2)S(C)(=O)=O)cc1	4	11	3	-2	-4	63*	40	0	-12
Cc1cc(C(=O)N2CCC(Cc3ccccc3)CC2)ccc1[N+](=O)[O-]	4	-7	8	-3	2	64*	43	1	5
O=C1OCCC1Sc1nnc(-c2ccccc2Cl)n1Cc1ccccc1 (centres undefined)	-5	5	4	-3	4	53*	12	0	-7
CCOC(=O)C1=C(CNCc2ccc(C)cc2)NC(=O)NC1c1cc(C)ccc1C (centres undefined)	-5	17	6	-1	0	7	.	.	.
COc1ccccc1CNC(=O)CSC1=NCCS1	2	10	8	-5	-1	-5	.	.	.
O=c1[nH]c(=S)[nH]nc1Cc1ccc(Cl)c(Cl)c1	13	2	-1	1	3	-4	.	.	.
O=C(c1cc2c(ccc3ccccc32)o1)N1CCN(c2ncc(C(F)(F)F)cc2Cl)CC1	-2	17	-3	5	9	91*	79*	0	4
COc1ccc(-n2c(COc3ccccc3)nnc2SCC(N)=O)cc1	-7	-3	-5	-1	-7	49*	3	-1	-11
Cc1ccc(CNC(=O)c2ccc(N(C)S(=O)(=O)c3ccccc3)cc2)cc1	19	-5	-1	-2	-7	83*	47	1	2
CC(C)Cc1cc(C(=O)Nc2sc3c(c2C#N)CCCC3)no1	25	1	0	5	6	-4	.	.	.
Cc1cc(Oc2nc3ccccn3c(=O)c2/C=C(\C#N)C(=O)NC2CCS(=O)(=O)C2)ccc1Cl (centres undefined)	17	-7	-16	3	-1	49*	66*	-1	-14
CC(=O)c1ccc(OCC(=O)N2CCN(S(=O)(=O)c3ccc(Br)s3)CC2)cc1	6	-10	-2	-6	4	69*	39	0	12
CCOc1ccccc1N(C)C(=O)Cn1ncc2c([nH]c3ccccc32)c1=O	-6	5	2	-1	-6	8	.	.	.
CC(C)Cn1c(Cc2ccccc2)n[nH]c1=S	-9	-21	-4	-1	-2	-8	.	.	.
CC(C)c1nc(=S)n(-c2ccccc2)[nH]1	-1	-14	0	-3	-6	5	.	.	.
CC1(C(=O)OCC(=O)NC(=O)NCc2ccccc2)CC1(Cl)Cl (centres undefined)	-1	-2	-4	-3	0	3	.	.	.
SMILES	CCR6 antagonist	APJ antagonist	CXCR6 block	APJ agonist	HTR2A ag	EBI2 antag	EBI2 conf	EBI2 ag	bGal cs
O=C1C=C(N2CCOCC2)CCC1	-3	-54	-1	-3	-2	0	.	.	.
COc1ccc(-c2ccc(C(=O)Nc3cccc(C(F)(F)F)c3)c3occc23)c(C)c1	.	.	4	.	-3	43*	9	-2	-12
Cc1cccc(N2CCN(C(=O)c3ccc4[nH]c(C)c(C)c4c3)CC2)c1C	-20	-2	-3	-1	3	69*	51*	0	-6
CNC(=O)/C(C#N)=C/c1ccc(-c2nc3ccccc3s2)o1	5	5	1	0	-3	53*	30	-1	-11
O=C(Nc1ccc2c(c1)OCO2)N1CCN(S(=O)(=O)c2ccc(Cl)cc2)CC1	-7	-2	-9	-4	0	48*	27	-1	-13
COc1ccc(CNC(=O)N2CCN(S(=O)(=O)c3ccc(C)cc3C)CC2)cc1	21	-11	-4	0	2	63*	39	-1	-17
CCOc1ccc(CCNC(=O)CSc2nnnn2C)cc1OCC	0	4	2	-1	2	-7	.	.	.
O=C(NCCOc1ccc(Cl)cc1)C1CCCCC1	11	-2	-6	-2	-2	61*	30	0	11
Cc1ccc(/C=N/NC(=O)CSc2nnc(-c3ccc(Cl)cc3)n2-c2ccccc2)o1	-68	-215	-16	17	8	-52	.	.	.
COc1cc(/C=C(\C#N)C(=O)NC2CCCCC2C)ccc1OS(=O)(=O)c1ccc(C)cc1 (centres undefined)	12	4	-3	2	-3	62*	69*	1	-3
CCn1cc(C(=O)NCc2ccc3c(c2)OCO3)c(=O)c2cc(F)c(N3CCN(C)CC3)cc21	15	1	5	-6	-4	7	.	.	.
